# Rows were chosen to be rich in hits. Some 29% of all compounds tested hit in one or more screens of this group.
# CYP2C9 inh: human CYP2C9 inhibition | CYP2C9 Supersomes, luciferin-H conversion, luminescence | AID 777 | inhibition, % at 5 µM | P11712 | 96,000 compounds, 20% hits;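 active means blocking of liver enzyme CYP2C9 beyond about 50% at 5 µM, limit read from the data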
# tolC growth inh: growth inhibitors of E. coli BW25113 tolC mutant; growth inhibition, % at 10 µM (by protocol); OD615; 65,000 compounds, 2.2% hits;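 active means growth inhibition at or above a cutoff equal to the mean over every tested compound plus 3 SD, cut at about 60% in these data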;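 further: growth measured after 20 h incubation at 37 °C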
#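 Material: E. coli BW25113 ΔtolC::kan, tolC deletion mutant strain. Measure: percent growth inhibition. Schedule: 37 °C, 20 h exposure. Doses: single-point testing at 10 µM. Signal: A615 absorbance measurement. Buffer or medium: kanamycin-containing LB broth (50 µg/mL).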
# E coli WT exp: blocks growth of wild type E. coli BW25113 | OD600 absorbance | growth inhibition, % at 100 µM | 98,000 compounds, 0.15% hits | AID 710;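 active means growth inhibition above about 50% at one test dose, limit read from the data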;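 further: growth measured after 20 h incubation at 37 °C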
# CYP2C9 act: increases human cytochrome P450 2C9 activity; P11712; 96,000 compounds, 1.4% hits; activation factor at 5 µM; recombinant CYP2C9, luciferin-H conversion, luminescence; hits give high values; factor 1 = untreated enzyme, 0 = blocked;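 active means activation factor of 2 or more for CYP2C9 at a 5 µM dose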;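 further: 0 = sulfaphenazole-blocked wells and 1 = vehicle-only wells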
# CYP2C19 activ: activators of human cytochrome P450 2C19; AID 1025; P33261; 96,000 tested, under 10 active; recombinant CYP2C19, luciferin-H EGE luminescence; hits give high values; 0 = fully inhibited enzyme, 1 = untreated enzyme; activation factor at 5 µM;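 active means activation factor of at least 2 at 5 µM in the primary screen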;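 further: 0 = wells with 2.5 mM tranylcypromine and 1 = vehicle-only wells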
# Target sequence (P33261 whole entry, looked up): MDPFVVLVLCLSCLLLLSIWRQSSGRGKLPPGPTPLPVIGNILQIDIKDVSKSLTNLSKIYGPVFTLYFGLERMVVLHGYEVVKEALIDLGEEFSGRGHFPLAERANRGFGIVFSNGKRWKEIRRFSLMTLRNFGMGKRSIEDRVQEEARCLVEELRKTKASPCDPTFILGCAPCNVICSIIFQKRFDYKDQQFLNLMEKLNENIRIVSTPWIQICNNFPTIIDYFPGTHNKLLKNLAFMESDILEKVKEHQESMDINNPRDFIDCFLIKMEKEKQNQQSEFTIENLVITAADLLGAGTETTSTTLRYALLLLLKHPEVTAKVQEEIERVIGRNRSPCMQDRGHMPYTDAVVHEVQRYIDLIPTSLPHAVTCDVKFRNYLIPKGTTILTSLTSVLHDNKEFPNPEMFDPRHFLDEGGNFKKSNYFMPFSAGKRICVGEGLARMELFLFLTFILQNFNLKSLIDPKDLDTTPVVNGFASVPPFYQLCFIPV
# CYP2C19 inh: inhibitors of human CYP2C19; P33261; CYP2C19 Supersomes, luciferin-H EGE luminescence, 30 min; inhibition, % at 5 µM; 96,000 compounds, 21% hits; AID 778;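 active means CYP2C19 inhibition above a set limit at 5 µM in the primary screen, cut at about 50% in these data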;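 further: plate controls were negative control wells for no effect and 2.5 mM tranylcypromine positive control for full effect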
# An asterisk follows results filed as active; · = no result given.
SMILES,CYP2C9 inh,tolC growth inh,E coli WT exp,CYP2C9 act,CYP2C19 activ,CYP2C19 inh
O=C(/C=C/c1c(Cl)cccc1Cl)N1CCN(c2ncccn2)CC1,51.6*,·,0.0,0.5,0,96.0*
CC(C)OC(=O)CSc1nnc(Cc2ccccc2)n1C,-2.4,-8.3,5.0,1,0.7,25.9
CCOC(=O)C1=C(C)Nc2ncnn2C1c1ccc(N(C)C)cc1 (stereo unspecified),38.2,2.4,8.0,0.6,0.6,41.3
O=C(NCCOC12CC3CC(CC(C3)C1)C2)c1cccc(Br)c1,29.5,·,-3.0,0.7,0.3,71.7*
FC(F)(F)c1ccc(Oc2ccc3c(C(F)(F)F)cc(C(F)(F)F)nc3n2)cc1,2.4,·,-18.0,1,1,-3.7
CCOc1ccc(OCCCC(=O)O)cc1,-16.8,·,-12.0,1.2,1.2,-17.6
O=C(CCCn1c(=S)[nH]c2ccsc2c1=O)NCc1ccco1,15.9,-1.4,-2.0,0.8,0.9,8.5
Cc1ccc(CSc2nc3c(c(=O)[nH]2)C(c2ccncc2)C2=C(CCCC2=O)N3)cc1 (stereo unspecified),94.6*,11.6,-2.0,0.1,0.1,93.8*
O=C(CCN1C(=O)c2ccccc2C1=O)Nc1ccccn1,-21.7,-9.6,2.0,1.2,1.2,-16.2
CCOc1ccc(-c2nc(N)nc(C)c2-c2ccc(OC)c(OC)c2)c(O)c1,5.0,-7.6,-3.0,0.9,1,3.7
CC(=O)N1CSCC1C(=O)N1CCN(c2ccc(N3CCOCC3)nn2)CC1 (stereo unspecified),-5.4,-15.4,8.0,1.1,1.1,-14.6
COCCNCCOc1ccccc1-c1ccccc1,13.0,·,7.0,0.9,0.4,59.1*
COc1ccccc1NC(=O)C(C)NS(=O)(=O)c1ccccc1 (stereo unspecified),-174.9,0.0,1.0,2.7*,0.5,50.6*
OC1(c2ccccc2F)CCN(Cc2nnnn2CCc2ccccc2)CC1,80.2*,-10.6,2.0,0.2,0.3,65.1*
CCC(C)(C)n1nnnc1C(c1ccc(O)c(OC)c1)N1CCN(c2nc3ccccc3s2)CC1 (stereo unspecified),77.3*,6.1,1.0,0.2,0.7,28.8
O=C(O)Cn1c(CC(=O)N2CCCC2)nc2ccccc21,27.1,-25.8,3.0,0.7,0.9,6.1
Cc1ccc(/C=C/C(=O)C2C(=O)c3ccccc3C2=O)cc1,98.6*,·,-7.0,0,1.1,-5.9
CC(C)CCN(C(=O)Nc1ccccc1)C(C)c1cccs1 (stereo unspecified),73.5*,·,-10.0,0.3,0.8,16.6
Cn1c(SCC(=O)N2CCN(c3cccc(Cl)c3)CC2)nnc1-c1ccncc1,-1.4,-14.7,-12.0,1,1,-2.0
O=C(CSc1nnc(-c2ccncc2)n1Cc1ccccc1)Nc1nccs1,53.5*,·,6.0,0.5,0.3,74.6*
CCOC(=O)C1=C(O)/C(=C\c2cccc(OC)c2)N=C1C,27.7,·,2.0,0.7,0.3,65.4*
Nc1ccc(C(=O)c2ccc3c(c2)OCCO3)cc1N,·,10.2,·,·,·,·
CN1CCC2(CC1)C1CN(C)CC=C1C(C#N)=C(N)C2(C#N)C#N (stereo unspecified),2.9,-0.6,6.0,1,1,1.2
O=C(CN1CCC(O)(c2ccc(F)cc2)CC1)NCc1ccc(F)cc1,5.0,-3.2,7.0,0.9,1,4.4
CCC(C)C(=O)Nc1nc(C)c(-c2csc(Nc3ccc(Cl)cc3)n2)s1 (stereo unspecified),57.6*,·,-9.0,0.4,0.6,40.2
SMILES,CYP2C9 inh,tolC growth inh,E coli WT exp,CYP2C9 act,CYP2C19 activ,CYP2C19 inh
CC(Sc1nc(NCc2ccccc2)nc(N2CCOCC2)n1)C(=O)Nc1ccccc1 (stereo unspecified),80.5*,3.2,-6.0,0.2,0.8,24.1
O=C(CN1C(=O)c2cccc3cccc1c23)NCc1cccnc1,-19.9,-8.6,10.0,1.2,0.2,82.7*
O=C(CN(Cc1ccccc1F)C(=O)Cn1nnc(-c2cccs2)n1)NCC1CCCO1 (stereo unspecified),63.1*,-2.1,-5.0,0.4,0.3,68.3*
CCOC(=O)c1cc(CC)sc1NC(=O)COC,84.3*,29.8,-2.0,0.2,0.8,24.6
CN(C1=NC(=O)C(CC(=O)Nc2ccc(Br)cc2)S1)c1ccc(O)cc1 (stereo unspecified),62.1*,10.4,1.0,0.4,0.9,10.3
Cn1nc(-c2ccccc2)c(CSc2ccccc2Cl)c1Cl,24.2,·,2.0,0.8,0.6,36.3
O=C1CCc2cc(S(=O)(=O)N3CCC(C(=O)Nc4nccs4)CC3)ccc2N1,-9.3,-12.2,7.0,1.1,1.2,-15.5
O=C(NCCN1CCN(c2ccccc2F)CC1)C1CCCN(S(=O)(=O)c2cnc[nH]2)C1 (stereo unspecified),7.3,-16.4,4.0,0.9,1,-4.8
Cc1cc(Cl)ccc1OCC(=O)Nc1ccccc1N1CCOCC1,94.5*,86.2*,-19.0,0.1,0.1,91.2*
COc1ccc(OC)c(NC(=O)Cn2cc(C#N)c3ccccc32)c1,80.2*,1.7,-6.0,0.2,0.2,84.6*
COc1ccc(C(=O)N[C@H]2COC(C)(C)O[C@H]2c2ccccc2)cc1,-3.3,16.0,1.0,1,1,-1.0
COc1ccc(NC(=O)c2cc(-c3cccnc3)nc3c(C)c(C)ccc23)c(OC)c1,85.8*,·,-4.0,0.1,0.2,79.7*
CCCNC(=O)COC(=O)c1ccccc1OCc1ccc(Cl)cc1,77.5*,·,5.0,0.2,0.1,87.4*
COc1ccc(CCCc2nnc(SCC(=O)N/N=C\c3ccc(O)c(OC)c3)o2)cc1C,31.0,·,-4.0,0.7,0.6,42.2
O=C(CC1SC(=NC2CCCCC2)NC1=O)Nc1ccccc1 (stereo unspecified),·,-2.2,6.0,·,·,·
CN(c1ccccc1C(N)=O)S(=O)(=O)c1ccccc1,·,-5.0,1.0,·,·,·
O=C(NC(Nc1ncccn1)C(=O)c1ccccc1)c1ccccc1 (stereo unspecified),77.1*,6.2,-2.0,0.2,0.2,77.8*
COc1ccc([N+](=O)[O-])cc1NC(=O)CSc1ccccc1,-20.3,·,8.0,1.2,0.1,92.9*
CCc1nnc(SCC(=O)NC2CCCCC2)nc1CC,-24.7,-6.9,2.0,1.2,1,4.2
N#Cc1nc(COc2ccc(Br)cc2)oc1NCCCn1ccnc1,99.5*,96.9*,38.0,0,0,99.9*
COc1ccc(CCn2c(-c3ccco3)nc3oc4ccccc4c(=O)c3c2=O)cc1,·,11.4,·,·,·,·
CCCCc1ccc(Nc2ncnc3nc[nH]c23)cc1,42.0,38.8,-1.0,0.6,0.5,53.0*
N#CC1=C(N)OC2=C(C(=O)CCC2)C1c1ccncc1 (stereo unspecified),40.5,-11.9,-5.0,0.6,0.7,34.9
COc1cc(-c2nnc(-c3ccco3)o2)ccc1OCc1ccccc1,·,96.1*,-12.0,·,·,·
